These results are taken from ChEMBL document CHEMBL1949575, “Sclareol exhibits anti-inflammatory activity in both lipopolysaccharide-stimulated macrophages and the λ-carrageenan-induced paw edema model” (J Nat Prod, 2012).

The nature of data set [1]: Cytotoxicity against human breast cancer cells. Format: functional, cell-based. The conditions noted are these: Cancer cell lines.
Another data set concerns HCT-116. Put plainly: Cytotoxicity against human HCT116 cells. Format: functional, cell-based.
The subject of data set [2] is Mus musculus. Description: Antiinflammatory activity in ICR mouse assessed as inhibition of carrageenan-induced decrease in GPx activity in liver at 5 mg/kg, ip administered 30 mins before carrageenan challenge measured after 5 hrs. Format: functional, organism-based. Further details: dose 5 mg/kg. A digest of the protocol: (§1)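 Liver catalase, SOD and GPx activities determined 5 h after intrapaw carrageenan in ICR mice given drug i.p. 30 min beforehand. Indomethacin 10 mg/kg as positive control.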

A short description of data set [3]: Cytotoxicity against human leukemia cells. Format: functional, cell-based. As to conditions: Leukemia cell.
Data set [4] concerns Mus musculus. Put plainly: Antiinflammatory activity in ICR mouse assessed as inhibition of carrageenan-induced COX2 protein expression in paw at 10 mg/kg, ip administered 30 mins before carrageenan challenge by Western blotting relative to control. Format: functional. The conditions noted are these: route intraperitoneal. The procedure, abridged: (§2)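 Male ICR mice (18−25 g, n = 6 per group) given drug or saline i.p. 30 min before 50 μL of 1% carrageenan into the right hind paw plantar side. Paw soft tissue was homogenized in CHAPS buffer with protease inhibitors. About 30 μg protein run on 10% SDS-PAGE, immunoblotted for iNOS or COX-2, ECL detection, normalized to β-actin. Indomethacin 10 mg/kg as positive control.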
Background: In western blotting, separated proteins are transferred to a membrane and probed.

The test system of data set [5] is Mus musculus. Description: Antiinflammatory activity in ICR mouse assessed as inhibition of carrageenan-induced paw edema at 10 mg/kg, ip administered 30 mins before carrageenan challenge measured after 3 hrs by plethysmometer analysis. Set-up: dose 10 mg/kg. Format: functional, organism-based. A digest of the protocol: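 Male ICR mice (n = 6) received saline, indomethacin 10 mg/kg or drug i.p. 30 min before 50 μL of 1% carrageenan in the right hind paw. Paw volume was read by plethysmometer immediately and at 1−5 h. Swelling was expressed as the ratio of right paw volume after carrageenan to volume before.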
On the technique in general: In the carrageenan paw model, swelling and tenderness develop within hours.

Data set [6] deals with Mus musculus. Description: Antiinflammatory activity in ICR mouse assessed as inhibition of carrageenan-induced iNOS protein expression in paw at 10 mg/kg, ip administered 30 mins before carrageenan challenge by Western blotting relative to control. Format: functional. As to conditions: route intraperitoneal. A digest of the protocol:
as §2

Data set [7] deals with Mus musculus. Description: Antiinflammatory activity in ICR mouse assessed as inhibition of carrageenan-induced TNFalpha level in paw serum at 5 to 10 mg/kg, ip administered 30 mins before carrageenan challenge measured after 5 hrs by ELISA.
The subject of data set [8] is RAW264.7. Put plainly: Antiinflammatory activity in mouse RAW264.7 cells assessed as inhibition of LPS-induced nitric oxide production treated 1 hr before LPS challenge measured after 24 hrs by Griess method. Format: functional, cell-based. A digest of the protocol:
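RAW264.7 cells preincubated 1 h with drug at 0, 1, 5 or 10 μg/mL, then co-treated with 100 ng/mL LPS at 37 °C for 24 h. Culture medium mixed 1:1 with Griess reagent (1% sulfanilamide, 0.1% naphthyl ethylenediamine, 5% phosphoric acid), 10 min at room temperature, absorbance 540 nm against a nitrite standard curve.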
A general note: Griess reagent forms a coloured azo dye with nitrite.

The subject of data set [9] is Mus musculus. Description: Antiinflammatory activity in ICR mouse assessed as inhibition of carrageenan-induced nitric oxide level in paw serum at 1 to 10 mg/kg, ip administered 30 mins before carrageenan challenge measured after 5 hrs by Griess method. Format: functional, organism-based. The procedure, abridged: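 Mice pretreated i.p. 30 min before intraplantar 1% carrageenan; samples taken 5 h after injection. Homogenates diluted fourfold in water, deproteinized with zinc sulfate to a final 15 mg/mL, centrifuged at 10000g for 5 min. Supernatant mixed 1:1 with Griess reagent, 10 min at room temperature, A540. Nitrite quantified against a sodium nitrite standard curve.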

Data set [10] concerns RAW264.7. Put plainly: Cytotoxicity against LPS-stimulated mouse RAW264.7 cells assessed as cell viability at 10 ug/ml treated 1 hr before LPS challenge measured after 24 hrs by MTT assay. Format: cell-based. The conditions noted are these: raw264.7, 24 h. The procedure, abridged:
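RAW264.7 cells (2 × 10^5/well) grown 1 day to near confluence, pretreated 1 h with drug (0−10 μg/mL), then co-stimulated with 100 ng/mL LPS for 24 h. After DPBS washes, cells got 0.5 mg/mL MTT for 2 h at 37 °C, then DMSO for 30 min, and absorbance was read at 570 nm.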

Data set [11] has as its system Mus musculus. Description: Antiinflammatory activity in ICR mouse assessed as inhibition of carrageenan-induced malondialdehyde level in paw at 10 mg/kg, ip administered 30 mins before carrageenan challenge by TRARS method. Format: functional, organism-based. Further details: dose 10 mg/kg. A digest of the protocol:
(§3)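 Carrageenan (1%, 50 μL intraplantar) given to ICR mice 30 min after i.p. dosing; right hind paws dissected at end and kept at −80 °C. Malondialdehyde measured by thiobarbituric acid reaction under acidic high-temperature conditions, red TBARS complex read at 532 nm.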

Data set [12] deals with Mus musculus. Put plainly: Antiinflammatory activity in ICR mouse assessed as inhibition of carrageenan-induced decrease in CAT activity in liver at 5 mg/kg, ip administered 30 mins before carrageenan challenge measured after 5 hrs. Format: functional, organism-based. Further details: dose 5 mg/kg. A digest of the protocol:
as §1

For data set [13], the system named is Mus musculus. Description: Antiinflammatory activity in ICR mouse assessed as inhibition of carrageenan-induced malondialdehyde level in paw serum at 1 mg/kg, ip administered 30 mins before carrageenan challenge measured after 5 hrs by TRARS method. Format: functional, organism-based. Further details: dose 1 mg/kg. A digest of the protocol: as §3
Data set [14] relates to Mus musculus. Description: Antiinflammatory activity in ICR mouse assessed as inhibition of carrageenan-induced decrease in SOD activity in liver at 5 mg/kg, ip administered 30 mins before carrageenan challenge measured after 5 hrs. Format: functional, organism-based. Further details: dose 5 mg/kg. A digest of the protocol:
as §1

A further data set relates to PBMC. Description: Cytotoxicity against human PBMC. Format: cell-based.
Data set [15] concerns RAW264.7. Put plainly: Antiinflammatory activity in mouse RAW264.7 cells assessed as inhibition of LPS-induced COX2 expression at 5 to 10 ug/ml by Western blotting. Format: functional, cell-based. A digest of the protocol: (§4)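 RAW264.7 macrophages in DMEM with 10% FBS were pretreated 1 h with drug (0−10 μg/mL), then co-stimulated with 100 ng/mL LPS for 24 h. Lysates (ice-cold Triton lysis buffer, pH 7.9) were blotted for iNOS or COX-2, with about 30 μg protein per lane and ECL detection. Bands normalized to β-actin, expressed relative to the LPS-only group as 100%.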

The subject of data set [16] is Mus musculus. Description: Antiinflammatory activity in ICR mouse assessed as inhibition of carrageenan-induced neutrophil infiltration in paw at 10 mg/kg, ip administered 30 mins before carrageenan challenge. Format: functional, organism-based. Set-up: dose 10 mg/kg.
Data set [17] relates to RAW264.7. Description: Antiinflammatory activity in mouse RAW264.7 cells assessed as inhibition of LPS-induced iNOS expression at 5 to 10 ug/ml by Western blotting. Format: functional, cell-based. The procedure, abridged:
as §4

For data set [18], the system named is Mus musculus. Description: Antiinflammatory activity in ICR mouse assessed as inhibition of carrageenan-induced decrease in GPx activity in liver at 10 mg/kg, ip administered 30 mins before carrageenan challenge measured after 5 hrs. Set-up: dose 10 mg/kg. Format: functional, organism-based. A digest of the protocol: as §1
The test system of data set [19] is Mus musculus. Description: Antiinflammatory activity in ICR mouse assessed as inhibition of carrageenan-induced malondialdehyde level in paw serum at 10 mg/kg, ip administered 30 mins before carrageenan challenge measured after 5 hrs by TRARS method. Set-up: dose 10 mg/kg. Format: functional, organism-based. The procedure, abridged: as §3
In data set [20] the test system is Mus musculus. Put plainly: Antiinflammatory activity in ICR mouse assessed as inhibition of carrageenan-induced decrease in SOD activity in liver at 10 mg/kg, ip administered 30 mins before carrageenan challenge measured after 5 hrs. Format: functional, organism-based. Set-up: dose 10 mg/kg. A digest of the protocol:
as §1

For data set [21], the system named is Mus musculus. Description: Antiinflammatory activity in ICR mouse assessed as inhibition of carrageenan-induced decrease in CAT activity in liver at 10 mg/kg, ip administered 30 mins before carrageenan challenge measured after 5 hrs. Format: functional, organism-based. Set-up: dose 10 mg/kg. A digest of the protocol:
as §1

In data set [22] the test system is Mus musculus. Description: Antiinflammatory activity in ICR mouse assessed as inhibition of carrageenan-induced TNFalpha level in paw serum at 10 mg/kg, ip administered 30 mins before carrageenan challenge measured after 5 hrs by ELISA. Format: functional, organism-based. Further details: dose 10 mg/kg. The procedure, abridged:
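ICR mice (n = 6) dosed i.p. 30 min before intraplantar 1% carrageenan; blood collected at sacrifice and stored at −80 °C. Serum TNF-α quantified by commercial ELISA, reported in pg/mL from the standard-curve regression. Indomethacin 10 mg/kg as reference.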

Converted amounts (≈) assume the structure as drawn. The source made the active and inactive calls. No cut-off for these calls is given here.

Regarding `C=C[C@](C)(O)CC[C@@H]1[C@@]2(C)CCCC(C)(C)[C@@H]2CC[C@@]1(C)O` [SCLAREOL], the IC50 was 7 µg/mL (≈ 22.7 µM) in [1], 10.6 µg/mL (≈ 34.4 µM) in the data set on HCT-116, 6 µg/mL (≈ 19.4 µM) in data set [3] and 10.7 µg/mL (≈ 34.7 µM) in the data set with PBMC. The inhibition entry in the data set on Mus musculus [2], in the data set with Mus musculus [5], with Mus musculus [7], in the data set with Mus musculus [9], with Mus musculus [11] and in the data set on Mus musculus [12] was “Active” in each case. Also, the inhibition result in the data set on Mus musculus [13], in the data set with Mus musculus [14], with RAW264.7 [15], in the data set on Mus musculus [16] and in the data set on RAW264.7 [17] was “Active” each time. The inhibition in vivo at 10 mg/kg with Mus musculus [4] came out at 70.3%; with Mus musculus [6], 69.6%. Besides, in the data set on RAW264.7 [8], the inhibition result is “Dose-dependent effect”. Moreover, in the data set on RAW264.7 [10], the Activity result is reported as “Non-toxic”.
For the compound `COc1ccc2c(c1)c(CC(=O)O)c(C)n2C(=O)c1ccc(Cl)cc1` [INDOMETHACIN], the inhibition entry in the data set with Mus musculus [18], with Mus musculus [5], in the data set on Mus musculus [19], in the data set on Mus musculus [20], with Mus musculus [16] and with Mus musculus [21] was “Active” in each case. Besides, the inhibition result in the data set with Mus musculus [22] was “Active”. The inhibition in vivo at 10 mg/kg in the data set with Mus musculus [4] was found to be 58.1%; in the data set with Mus musculus [6], 61.5%.

A word on the IC50: it is the concentration that gives 50% inhibition. A word on the inhibition in vivo: it is how much of the control response was suppressed.
